Compound activity: PubChem, Broad Institute
The list is not random: actives were taken first. Their share in the collection is about 2.5%.
PAX8 inh HTS: lowers PAX8-driven luciferase in RMG-I cells | RMG-I TPO-luciferase reporter, SteadyGlo, 24 h | inhibition, % at 12.6 µM | 1.2% of 360,000 active;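 active means mean replicate inhibition at least 60% with every replicate also reaching 60%; inconclusive means only one of the two criteria is met; inactive means mean below 60% and not all replicates reaching 60%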;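 further: luciferase light reporting Pax8 driven TPO promoter activity; plate controls were median of neutral control wells for no effect and mitoxantrone controls for full effect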
AF4-AF9 inh: blocks AF4 peptide binding to human AF9; AlphaScreen, biotin-AF4 peptide binding to FLAG-AF9; inhibition, % at 10 µM; 0.47% of 350,000 active; AID 651704;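 active means every replicate reaching a set inhibition limit, whatever the replicate mean, cut at about 25% in these data; inconclusive means mean inhibition reaches that limit but some replicates miss it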;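 further: 0% = plate neutral control median and 100% = total signal loss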
Target sequence (P42568 whole entry, looked up): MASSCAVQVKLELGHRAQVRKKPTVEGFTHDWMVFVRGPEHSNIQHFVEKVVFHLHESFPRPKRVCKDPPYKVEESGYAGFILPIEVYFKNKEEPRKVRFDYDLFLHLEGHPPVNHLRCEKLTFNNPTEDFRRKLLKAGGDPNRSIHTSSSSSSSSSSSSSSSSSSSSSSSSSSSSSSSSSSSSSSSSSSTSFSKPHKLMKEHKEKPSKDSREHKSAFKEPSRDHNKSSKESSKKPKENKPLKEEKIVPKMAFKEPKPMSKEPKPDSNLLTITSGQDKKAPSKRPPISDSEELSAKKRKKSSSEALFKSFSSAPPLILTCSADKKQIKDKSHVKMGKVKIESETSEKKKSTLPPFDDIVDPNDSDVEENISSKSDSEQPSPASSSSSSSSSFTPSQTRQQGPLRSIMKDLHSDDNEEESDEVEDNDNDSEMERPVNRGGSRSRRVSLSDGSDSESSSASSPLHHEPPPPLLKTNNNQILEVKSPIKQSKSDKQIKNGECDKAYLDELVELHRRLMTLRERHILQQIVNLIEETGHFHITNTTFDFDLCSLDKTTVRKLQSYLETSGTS
HIV Env fusion: inhibitors of HIV Env-mediated cell fusion; 1.1% of 360,000 active; inhibition, % at 12.3 µM; HeLa-JRFL Env/CEM21 cell fusion, luciferase;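 active means mean replicate inhibition score of at least 50 and every replicate individually at or above 50; inconclusive means only one of the two criteria met; inactive means mean below 50 and not all replicates reaching 50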;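 further: 0% = plate neutral controls and 100% = maraviroc near 300 nM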
N-glyco inh: blocks N-linked glycosylation in D54 reporter cells. reporter increase, % at 12.5 µM. D54 ERlucT glycosylation luciferase reporter, 24 h; percent of 100 nM tunicamycin response. 0.23% of 360,000 active;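 active means mean luciferase reporter signal, scaled so untreated is 0 and the glycosylation-blocking control 100, at or above a set limit in every replicate; inconclusive means mean reaches the limit but not every replicate does; inactive means mean below the limit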;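 further: luciferase carries N-glycosylation sites so blocking glycosylation raises the light; 0% = median of neutral control wells and 100% = median of 100 nM tunicamycin wells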
FN deposition inh: fibronectin deposition inhibition; inhibition, % at 12.6 µM; 0.086% of 350,000 active; AH1F fibroblasts, Alexa488-fibronectin deposition fluorescence, overnight; AID 743247;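 active means mean inhibition across replicates of 30% or more, regardless of how many single replicates reach that level; inconclusive means mean under 30% yet at least half of replicates reach 30%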;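 further: positive control wells lacked labelled fibronectin entirely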
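Test system: AH1F fibroblast monolayer depositing Alexa488-labelled fibronectin into matrix. Input: 10000 cells per well. Technique: fluorescence, ex 485 nm, em 525 nm. Buffer or medium: DMEM plus 2% serum, read in PBS. Timing: 1 h cell adhesion before compound, then overnight fibronectin incubation. Compound: single dose, pinned. Read-out basis: inhibition from reduced deposited-fibronectin fluorescence.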
EWS-Fli inh: EWS/Fli transcriptional activity inhibition; inhibition, % at 12.6 µM; A673 NR0B1-luciferase reporter, viability-normalised; 0.67% of 350,000 active;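 active means mean inhibition of at least 50% after viability correction, with every replicate also passing that limit; inconclusive means mean reaches 50% but only one of two replicates passes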;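 further: firefly luciferase signal divided by Alamar Blue viability fluorescence both relative to DMSO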
Numbers without * were called inactive; ? = inconclusive; · = no result given; ! = not active in a repeat; [ ] = dose if it differs, or a comment.

SMILES	PAX8 inh HTS	AF4-AF9 inh	HIV Env fusion	N-glyco inh	FN deposition inh	EWS-Fli inh
C[C@@H](O)C#Cc1cnc2c(c1)C(=O)N([C@@H](C)CO)C[C@H](C)[C@H](CN(C)C(=O)Cc1ccncc1)O2	-34.6	-9.7	-3.8[16.7 µM]	·	-7.1	-0.9
CC(=O)N1CCCc2cc(S(=O)(=O)N3CCCC(C(=O)NCc4ccccc4Cl)C3)ccc21 (stereo not drawn)	3.4	31.6*	11.4	3.6	-3.9	·
O=C1[C@@H]2Cc3c([nH]c4ccccc34)C(c3ccc([N+](=O)[O-])cc3)N2C(=O)CN1C1CC1 (stereo partly drawn)	15.8	6.9	23.7	42.7*	8.4	29.5
C[C@H]1CN([C@@H](C)CO)C(=O)Cc2cc(NS(=O)(=O)c3cccs3)ccc2O[C@@H]1CN(C)Cc1ccc(C(F)(F)F)cc1	17.3	1.1	4.9[16.7 µM]	·	·	-12.8
CCCC(=O)NC(c1ccc(Cl)cc1Cl)c1ccc2cccnc2c1O (stereo not drawn)	80.2*	4.0	-388.9	-10.6	20.4	37.9
CCCCN1C(=N)N([C@@H](CN2CCC[C@H]2CN2C(N)=NC[C@@H]2Cc2ccccc2)C(C)C)C[C@H]1Cc1ccccc1	63.4*	11.6	-12.8	1.2	0.6	7.5
NC(CCc1ccccc1)c1csc(NC(=O)Nc2cccc(C(F)(F)F)c2)n1 (stereo not drawn)	-1.3	16.9	55.2*	-4.4	-1.6	44.8
C[C@@H]1CN([C@H](C)CO)C(=O)c2cc(NS(=O)(=O)c3ccc(Cl)cc3)ccc2O[C@@H](C)CCCCO[C@@H]1CN(C)C(=O)C1CCCCC1	64.2*	2.8	-52.6[16.7 µM]	·	-4.1	5.3
CC(C)Cc1nnc(NC(=O)CCS(=O)(=O)c2ccc(Cl)cc2)s1	70.6*	-0.1	11.0	-11.0	-8.6	·
CCNC(=O)C[C@@H]1C=C[C@H](NC(=O)C2CCOCC2)[C@@H](CO)O1	10.9	-2.5	6.2[16.7 µM]	·	·	-3.3
O=C(c1cccnc1)N1CCCCN2[C@@H](CO)[C@@H](c3ccc(C#Cc4ccccc4)cc3)[C@@H]2C1	-20.0	8.1	·	·	·	2.0
COc1ccccc1/C=C/c1nc2ccccc2c(=O)o1	-109.8	-2.1	-42.1	-6.7	19.7	-111.2
CC1(C)CC(NNCCC#N)=CC(=[N+]2CCCC2)C1	9.4	-0.5	5.7	-0.9	0.6	1.1
C[C@@H]1CN([C@H](C)CO)S(=O)(=O)c2ccc(-c3ccc(C(=O)N(C)C)cc3)cc2O[C@H]1CN(C)C(=O)C1CCCCC1	·	8.0	-3.0[16.7 µM]	·	·	11.2
COc1ccccc1/C=N/NC(=O)c1ccc(-c2ccccc2)cc1	-21.0	·	-25.5	1.5	6.9	·
Nc1nc(CCl)nc(Nc2ccc3ccccc3c2)n1	97.9*	3.2	-32.7	4.7	5.8	52.5*
C[C@@H]1CN([C@@H](C)CO)C(=O)c2cccc(NC(=O)Nc3ccccc3)c2O[C@H]1CN(C)S(=O)(=O)c1ccc(F)cc1	-2.6	4.2	·	·	·	0.9
C[C@@H]1CCCCO[C@H](CN(C)Cc2ccc(C(F)(F)F)cc2)[C@@H](C)CN([C@@H](C)CO)C(=O)c2cc(NS(=O)(=O)c3ccc(Cl)cc3)ccc2O1	112.8*	-1.0	21.5[16.7 µM]	·	-4.0	16.8
O=C(Nc1ccc2nc(-c3ccc4nc[nH]c4c3)[nH]c2c1)c1cccs1	67.7*	·	-27.4	1.8	12.6	·
CN(Cc1ccccc1)C1=CC(=[N+]2CCCCC2)CC(C)(C)C1	74.3*	1.4	44.5	1.0	-9.0	22.7
C[C@@H]1CN([C@@H](C)CO)C(=O)c2cc(N(C)C)ccc2O[C@@H](C)CCCCO[C@H]1CN(C)S(=O)(=O)c1ccc(F)cc1	87.7*	-3.1	44.5[16.7 µM]	·	2.3	0.1
CCCC(=O)NC(c1ccc(Cl)cc1)c1ccc2cccnc2c1O (stereo not drawn)	85.3*	8.9	-10.4	-9.6	16.4	45.5
Cc1ccc(S(=O)(=O)N2C[C@H]3[C@H]4C(=O)N(C5CCCCC5)C(=O)[C@H]4CC(=O)[C@H]3[C@@H]2c2ccccc2Cl)cc1	25.6	-1.7	58.8*	-2.9	·	-2.7
COc1cccc(Cn2c(NCc3ccco3)nc3c2c(=O)n(C)c(=O)n3C)c1	18.8	·	74.6*	·	-2.7	·
Cc1nn(C)c(C)c1CN(C)S(=O)(=O)c1ccc2ccccc2c1	35.7	·	71.7*	-1.7	20.1	·
SMILES	PAX8 inh HTS	AF4-AF9 inh	HIV Env fusion	N-glyco inh	FN deposition inh	EWS-Fli inh
COc1ccc(C)cc1NC(=O)CNC(c1ccccc1)c1ccc(C)cc1 (stereo not drawn)	8.4	-2.6	-141.1	6.9	-3.5	54.8*
COc1ccc(-c2noc(N3CCC(C(=O)N4CCN(c5ccccn5)CC4)CC3)n2)cc1	·	·	62.8*	·	17.3	·
COc1ccc2c3c([nH]c2c1)[C@@H](CO)N(C(=O)NC(C)C)CC31CN(C(=O)c2cccnc2)C1	·	1.8	·	·	·	6.3
CCOC1=C2[C@H](c3ccccc3)N(S(=O)(=O)c3ccc(C)cc3)[C@H](C(C)C)[C@H]2C(C#N)(C#N)C(C#N)(C#N)C1	28.1	-43.7	107.0*	·	1.4	-0.3
COc1ccc(S(=O)(=O)N(C)C[C@@H]2OCCCC[C@H](C)Oc3ccc(NS(=O)(=O)c4ccccc4)cc3C(=O)N([C@H](C)CO)C[C@H]2C)cc1	75.9*	1.5	-43.5[16.7 µM]	·	-5.7	-33.8
CO[C@H]1CN(C)C(=O)c2cc(NC(=O)c3nc4ccccc4s3)ccc2OC[C@H](C)N(Cc2cccnc2)C[C@H]1C	88.5*	1.1	·	·	10.7	35.9
O=C(COC(=O)c1c2c(nc3ccccc13)CCN(Cc1ccccc1)C2)Nc1c(F)cccc1F	73.4*	8.2	-22.7	-9.6	9.0	·
CN1C(=O)c2cc(NC(=O)Nc3ccccc3)ccc2OC[C@@H]2O[C@@H](CC(=O)O)CC[C@H]21	-13.7	·	9.5[16.7 µM]	·	-7.5	1.7
C[C@@H]1CN([C@H](C)CO)C(=O)c2cc(/C=C/c3ccccc3)cnc2O[C@H]1CN(C)S(=O)(=O)c1ccc(F)cc1	4.7	3.3	19.0[16.7 µM]	·	1.8	-9.7
C[C@H](CO)N1C[C@H](C)[C@@H](CN(C)C(=O)Nc2cccc3ccccc23)OCCCC[C@H](C)Oc2ccc(NC(=O)Nc3ccc(C(F)(F)F)cc3)cc2C1=O	-8.3	-1.6	19.9[16.7 µM]	·	·	3.5
O=C(NC1CCCCC1)N1CC(=O)N2[C@H](C1)[C@H](c1ccc(-c3cccnc3)cc1)[C@@H]2CO	·	-2.1	·	·	-5.1	-4.0
COc1cccc(S(=O)(=O)N2C[C@@H]3N[C@H](C2)C3c2ccc(-c3cccc(C)c3)cc2)c1 (stereo partly drawn)	68.7*!	-4.1	·	·	-8.1	54.6*!
C[C@H](CO)N1C[C@H](C)[C@H](CN(C)S(=O)(=O)c2ccc(Cl)cc2)Oc2ccc(NC(=O)CCCCCC(=O)Nc3ccccc3N)cc2CC1=O	7.0	·	34.0[16.7 µM]	·	·	41.4
CCC(=O)N1CC2(C1)[C@H](c1ccccc1)[C@H](CO)N2Cc1cc(F)ccc1F	·	-0.6	·	·	·	-9.4
O=[N+]([O-])c1cc(-c2n(-c3ccccn3)c3ccccc3[n+]2-c2ccccn2)ccc1Cl	6.6	6.6	64.3*	0.0	3.6	7.7
